Hits are enriched below; roughly 1.1% of the tested compounds scored in any of these assays.
Diaphorase inh – counter-screen for diaphorase-based assays: diaphorase inhibitors and chemical oxidizers | diaphorase resazurin-to-resorufin fluorescence, NADH, 16 min; bacterial (C. kluyveri) enzyme, not human | inhibition, % at 20 µM | 190,000 tested, 0.69% active;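 active = primary screen inhibition at 20 µM above a set limit, cut at about 50% in these data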;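 also: plate controls were DMSO with full reaction for no effect and wells lacking NADH for full effect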
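Detection: fluorescence of resorufin formed from resazurin, Ex 544/Em 590 nm; test system: Clostridium kluyveri diaphorase enzyme; amount: 0.14 U/mL diaphorase, enzyme working solution; times: 16-min room-temperature incubation before reading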
PMI act – activators of human phosphomannose isomerase; purified human PMI, coupled resazurin fluorescence, 20 min; stronger effect = higher value; 1 = vehicle control, 0 substrate-free wells; activation factor at 20 µM; 190,000 tested, 0.005% active; AID 1214;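 active = activation factor of 2 or more at 20 µM, relative to plate controls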
Target sequence (P34949 whole entry, looked up): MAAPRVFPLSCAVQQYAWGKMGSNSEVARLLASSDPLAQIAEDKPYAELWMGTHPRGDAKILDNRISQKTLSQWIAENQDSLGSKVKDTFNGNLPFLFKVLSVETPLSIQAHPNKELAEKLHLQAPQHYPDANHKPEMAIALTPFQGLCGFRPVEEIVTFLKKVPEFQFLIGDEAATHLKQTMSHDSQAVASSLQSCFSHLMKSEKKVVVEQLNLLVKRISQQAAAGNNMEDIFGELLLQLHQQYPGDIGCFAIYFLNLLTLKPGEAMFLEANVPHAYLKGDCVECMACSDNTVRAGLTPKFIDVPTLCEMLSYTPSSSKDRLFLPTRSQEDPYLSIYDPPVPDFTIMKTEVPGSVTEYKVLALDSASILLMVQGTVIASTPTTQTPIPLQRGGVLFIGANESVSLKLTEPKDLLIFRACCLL
G6PDH counter – inhibits Leuconostoc G6PDH, flagging false hits in G6PDH-based assays | Purified L. mesenteroides G6PDH, diaphorase/resazurin coupled fluorescence, 45 min | inhibition, % at 5 µM | 200,000 tested, 0.12% active; in the data active = inhibition above about 50%
PMI act hi M6P – increases human PMI activity with near-saturating mannose 6-phosphate; P34949; coupled PMI enzyme assay, resazurin fluorescence, 20 min; stronger effect = higher value; 1 = untreated enzyme, 0 = substrate-free blank; activation factor at 20 µM; 190,000 tested, 0.34% active; AID 1216;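 active = activation factor of 2 or more at 20 µM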
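Test system: Human PMI in coupled enzyme assay | Input: 15 ng/mL PMI | Medium: HEPES-buffered pH 7.4 with magnesium and detergent | Compound: One concentration, 20 µM, in 1% DMSO | Incubation: Enzyme reaction with compound 20 min at room temperature | Detection: Diaphorase-driven resazurin-to-resorufin fluorescence, excitation 544, emission 590 nm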
Diaph act CS – activates diaphorase or chemically reduces, flagging diaphorase assay artifacts; Diaphorase/resazurin coupled assay, resorufin fluorescence, 16 min; stronger effect = higher value; 1 = vehicle wells, 0 = NADH-free wells; activation factor at 20 µM; 190,000 tested, 0.005% active;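 active = diaphorase activity raised at least twofold by the compound at 20 µM; inactive = activation factor below 2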
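Test system: Clostridium kluyveri diaphorase, purified enzyme. Buffer or medium: 50 mM HEPES pH 7.4 buffer plus MgCl2 and Tween 20. Also added: 0.114 mM NADH and 0.1 mM resazurin, final amounts. Dosing: compound 20 µM once, DMSO 1%. Schedule: 16 min enzyme reaction, ambient temperature. Detection: fluorescence of resorufin, 544 nm excitation, 590 nm emission.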
* = called active by the depositor.

What do the screens show for `O=c1[nH]c2cccnc2n1Cc1ccccc1`?
Diaphorase inh: -4.4; PMI act: 1; G6PDH counter: 2.8; PMI act hi M6P: 1; Diaph act CS: 1

Results for CCOc1ccc(CCNC(=O)C2=C(C)C(=O)OC23CCCCC3)cc1OCC ?
Diaphorase inh: 4.8; PMI act: 1; G6PDH counter: 13.9; PMI act hi M6P: 0.9; Diaph act CS: 1

How did COc1cc(OC)cc(C(=O)NCc2cc(C)nc3ccccc23)c1 do in these assays?
Diaphorase inh: 75.6*; PMI act: 0.9; G6PDH counter: 2.1; PMI act hi M6P: 1; Diaph act CS: 0.2

Results for CCC(C)(C)C1CCC(=NNC(=S)Nc2ccccc2)CC1 (stereo unspecified) ?
Diaphorase inh: 13.7; PMI act: 1.7; G6PDH counter: 2.5; PMI act hi M6P: 2.3*; Diaph act CS: 0.9

Results for COc1cc(C(=O)O/N=C2\C=CC(=O)C=C2C)cc(OC)c1OC ?
Diaphorase inh: 57.7*; PMI act: 0.5; G6PDH counter: -8.5; PMI act hi M6P: 0.4; Diaph act CS: 0.4

Results for CCOC(=O)/C(=N/Nc1ccccc1)N1CCCc2ccccc21 ?
Diaphorase inh: 10.1; PMI act: 1.5; G6PDH counter: 26.0; PMI act hi M6P: 2.4*; Diaph act CS: 0.9

Results for CC(=O)OC1C2CCC1C([N+]1(C)CCCCC1)CC2 (stereo unspecified) ?
Diaphorase inh: 8.6; PMI act: 0.7; G6PDH counter: -0.4; PMI act hi M6P: 0.9; Diaph act CS: 0.9

Results for CCCCN(C(=O)CN1CCOCC1)c1c(N)n(CC(C)C)c(=O)[nH]c1=O ?
Diaphorase inh: 12.3; PMI act: 0.9; G6PDH counter: -5.0; PMI act hi M6P: 0.9; Diaph act CS: 0.9

What do the screens show for `COc1cc2c(cc1C1NC(=S)NC(C)=C1C(N)=O)CCCC2` (stereo unspecified)?
G6PDH counter: 16.7

How did CC(C)c1ccc(/C=N/Nc2ccc(C(=O)O)cc2)cc1 do in these assays?
Diaphorase inh: 13.1; PMI act: 1.8; G6PDH counter: 8.7; PMI act hi M6P: 2.5*; Diaph act CS: 0.9

Results for COc1ccc(NC(=O)N/C=C/c2ccco2)cc1 ?
Diaphorase inh: -12.7; PMI act: 1.8; G6PDH counter: 14.5; PMI act hi M6P: 2.2*; Diaph act CS: 1.1

How did Cc1cccc(C(=O)NNC(=O)c2ccccc2)c1 do in these assays?
Diaphorase inh: 15.1; PMI act: 0.9; G6PDH counter: -1.4; PMI act hi M6P: 1; Diaph act CS: 0.8

How did COC(=O)/C(=N/Nc1ccccc1C)N1CCCc2ccccc21 do in these assays?
Diaphorase inh: 14.3; PMI act: 1.5; G6PDH counter: -0.5; PMI act hi M6P: 2*; Diaph act CS: 0.9

How did CCC1=NN2C(=N)/C(=C\c3cccn3-c3ccc(Br)cc3)C(=O)N=C2S1 do in these assays?
Diaphorase inh: 41.1; PMI act: 1.1; G6PDH counter: -1.4; PMI act hi M6P: 1.1; Diaph act CS: 0.6

How did CCCCc1c(C)nc2ccc(Br)cc2c1SC(N)N do in these assays?
Diaphorase inh: -2.4; PMI act: 1.7; G6PDH counter: 10.0; PMI act hi M6P: 2.2*; Diaph act CS: 1

How did CO[C@H]1C=CO[C@@]2(C)Oc3c(C)c(O)c4c(O)c(c(C=NN5CCN(C6CCCC6)CC5)c(O)c4c3C2=O)NC(=O)C(C)=CC=C[C@H](C)[C@H](O)[C@@H](C)[C@@H](O)[C@@H](C)[C@H](OC(C)=O)[C@@H]1C do in these assays?
Diaphorase inh: 84.4*; PMI act: 0.5; G6PDH counter: 14.4; PMI act hi M6P: 0.3; Diaph act CS: 0.2

What do the screens show for `CCN(CC)C(=O)CSc1nc2c(sc(=S)n2-c2ccccc2)c(=O)[nH]1`?
Diaphorase inh: 68.7*; PMI act: 1.1; G6PDH counter: 1.6; PMI act hi M6P: 1.2; Diaph act CS: 0.3

How did COc1ccc2c(C)cc(SC3CCOC3=O)nc2c1 (stereo unspecified) do in these assays?
Diaphorase inh: 11.7; PMI act: 1; G6PDH counter: 5.1; PMI act hi M6P: 0.9; Diaph act CS: 0.9

Results for COc1cc(/C=C2\SC(=O)N(c3ccc(Cl)cc3)C2=O)cc([N+](=O)[O-])c1O ?
Diaphorase inh: 82.4*; PMI act: 0.7; G6PDH counter: 4.7; PMI act hi M6P: 0.8; Diaph act CS: 0.2

What do the screens show for `CCCCOc1ccc(/C=C/C2=CC(C)(C)NC(=S)N2)cc1OCC`?
Diaphorase inh: 2.6; PMI act: 1.6; G6PDH counter: 6.6; PMI act hi M6P: 2*; Diaph act CS: 1

Results for CC(C)/C(=N/Nc1ccccc1[N+](=O)[O-])c1ccccc1 ?
Diaphorase inh: 50.3*; PMI act: 0.8; G6PDH counter: 7.8; PMI act hi M6P: 0.5; Diaph act CS: 0.5

Results for O=C(NNc1cc(Br)c(O)c(Br)c1)c1ccccc1 ?
Diaphorase inh: 24.7; PMI act: 1.6; G6PDH counter: 4.9; PMI act hi M6P: 2*; Diaph act CS: 0.8

What do the screens show for `Cc1cccc2c(C(=O)n3cccn3)cc(-c3ccccc3Cl)nc12`?
Diaphorase inh: 6.8; PMI act: 0.9; G6PDH counter: -1.4; PMI act hi M6P: 1; Diaph act CS: 0.9

What do the screens show for `O=C(O)c1cccc(-n2cccc2/C=C2/NC(=O)N(c3ccc(Cl)cc3)C2=O)c1`?
Diaphorase inh: 62.4*; PMI act: 1.3; G6PDH counter: 5.9; PMI act hi M6P: 1; Diaph act CS: 0.4

What do the screens show for `Cc1ccccc1N1Cc2ccccc2C1`?
Diaphorase inh: 8.3; PMI act: 1.7; G6PDH counter: 8.3; PMI act hi M6P: 2.2*; Diaph act CS: 0.9

How did C#CCOCCOCCOCCNc1nc(N2CCN(C(=O)[C@H](CCC(=O)O)n3cc(C(N)CC(C)C)nn3)CC2)nc(N2CCN(C(=O)[C@H](Cc3ccc(O)cc3)n3cc(C(N)[C@H](C)CC)nn3)CC2)n1 (stereo partly specified) do in these assays?
Diaphorase inh: 45.0; PMI act: 0.8; G6PDH counter: 8.6; PMI act hi M6P: 1.1; Diaph act CS: 0.6

Results for C=CCOc1c(Br)cc(/C=N/Nc2ccc(C(=O)O)cc2)cc1OCC ?
Diaphorase inh: 15.1; PMI act: 1; G6PDH counter: 1.3; PMI act hi M6P: 1; Diaph act CS: 0.8

What do the screens show for `Cc1ccc(NN=C2c3ccccc3-c3ccccc32)cc1`?
Diaphorase inh: 23.7; PMI act: 1.3; G6PDH counter: -16.6; PMI act hi M6P: 2.2*; Diaph act CS: 0.8
